The values that follow come from paper PMC11815446 (Open Heart, 2025).

Data set [1] has as its system ADP-induced platelet aggregation. Nature of the data set: ADP-induced platelet aggregation in whole blood, impedance aggregometry. The following applies: for mean %inhibition of platelet aggregation: all subjects. It is filed as in vivo, human.
A short description of data set [2]: Safety assessment, treatment emergent adverse events. The following applies: A n=40, B n=39. Type of data set: in vivo, human. Put shortly: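 Healthy Indian adults (18–45 y, BMI 18.50–29.90 kg/m²) were CYP2C19-genotyped at two laboratories as *1/*1 or *2/*2. Randomised two-period crossover: loading dose day 1, then once-daily maintenance doses days 2–6, with a washout of at least 14 days. The investigator recorded adverse events throughout the study, along with PT/PTT, vital signs, ECGs, haematology, blood chemistry, urinalysis and physical examinations.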

Another data set has as its system CYP2C19. The following applies: ref 8 9; cited from earlier work.
The conditions of data set [3]: two-step process in the liver; ref 8 9; cited from earlier work.

Where a name gives a salt, the structure may show the parent alone.

`COC(=O)[C@H](c1ccccc1Cl)N1CCc2sccc2C1` [Clopidogrel, Hydrogen sulfate;hydron;methyl (2S)-2-(2-chlorophenyl)-2-(6,7-dihydro-4H-thieno[3,2-c]pyridin-5-yl)acetate]: in data set [1] (6 hours postdose (loading dose: AT-10 40 mg, clopidogrel 300 mg)), the “mean %inhibition of platelet aggregation” value is reported as 18.53%. The “mean %inhibition of platelet aggregation” value in data set [1] (6 hours postdose on day 6 (maintenance dose: AT-10 10 mg, clopidogrel 75 mg)) was found to be 51.19%. In data set [1] (postdose), the “time at which inhibition of ADP-induced platelet aggregation reaches the peak” value was “around 6 hours”. For the same molecule, in data set [2], the “Treatment emergent adverse events: Anxiety” value is recorded as 00.0 (00.0) n (%) E; the “Treatment emergent adverse events: Cough” value is reported as 00.0 (00.0) n (%) E; the “Treatment emergent adverse events: Psychiatric disorders” value is given as 00.0 (00.0) n (%) E; the “Treatment emergent adverse events: Respiratory, thoracic and mediastinal disorders” value was 00.0 (00.0) n (%) E. In addition, the “contribution of CYP2C19 to the first metabolic step (Step 1)” value with CYP2C19 was 45%. Moreover, the “share of the drug converted to the active metabolite H4” value in data set [3] is recorded as 15%.
